Data published in ChEMBL document CHEMBL1152460, “Phenotypic characterization of resistant Val36 variants of hepatitis C virus NS3-4A serine protease” (Antimicrob Agents Chemother, 2008).

Key:
Hepatitis C virus [1] = experiment: Antiviral activity against HCV Con1-mADE replicon with NS3 serine protease V36M/R155T double mutation in human HuH7 cells after 48 hrs by RNA replicon assay; format: functional, organism-based, Hepacivirus hominis; conditions: subtype 1b Con1-mADE, Huh-7, 48 h
Summary of the method: (§1)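 Stable genotype 1b Con1 subgenomic neo replicon cell lines carried three adaptive mutations. They were made by electroporating T7 runoff transcripts (ScaI-linearized template) into naive Huh-7 cells, selected with 0.5 mg/ml G418 and kept in 0.25 mg/ml. Mutations were confirmed by RT-PCR sequencing. EC50 came from a 48-h assay, at least three independent assays, mean ± SD. Fold change = variant mean EC50 / wild-type EC50.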

Hepatitis C virus [2] = experiment: Antiviral activity against wild type Con1-mADE HCV replicon in human HuH7 cells after 48 hrs by RNA replicon assay; format: functional, organism-based, Hepacivirus hominis; conditions: subtype 1b Con1-mADE, Huh-7, 48 h; summary of the method: as §1
Hepatitis C virus [3] = experiment: Antiviral activity against HCV Con1-mADE replicon with NS3 serine protease V36A/R155K double mutation in human HuH7 cells after 48 hrs by RNA replicon assay relative to wild type; format: functional, Hepacivirus hominis, subtype 1b Con1-mADE, Huh-7; summary of the method: as §1
Hepatitis C virus [4] = experiment: Antiviral activity against HCV Con1-mADE replicon with NS3 serine protease T54A mutation in human HuH7 cells after 48 hrs by RNA replicon assay; conditions: subtype 1b Con1-mADE, Huh-7, 48 h
Hepatitis C virus [5] = experiment: Antiviral activity against HCV Con1-mADE replicon with NS3 serine protease V36M mutation in human HuH7 cells after 48 hrs by RNA replicon assay; format: functional, organism-based, Hepacivirus hominis; conditions: subtype 1b Con1-mADE, Huh-7, 48 h; summary of the method: as §1
Hepatitis C virus [6] = experiment: Antiviral activity against HCV Con1-mADE replicon with NS3 serine protease V36A mutation in human HuH7 cells after 48 hrs by RNA replicon assay; format: functional, organism-based, Hepacivirus hominis; conditions: subtype 1b Con1-mADE, Huh-7, 48 h; summary of the method: as §1
Hepatitis C virus [7] = experiment: Antiviral activity against HCV Con1-mADE replicon with NS3 serine protease V36M/R155T double mutation in human HuH7 cells after 48 hrs by RNA replicon assay relative to wild type; format: functional, Hepacivirus hominis, subtype 1b Con1-mADE, Huh-7; summary of the method: as §1
Hepatitis C virus [8] = experiment: Antiviral activity against HCV Con1-mADE replicon with NS3 serine protease V36L mutation in human HuH7 cells after 48 hrs by RNA replicon assay relative to wild type; format: functional, Hepacivirus hominis, subtype 1b Con1-mADE, Huh-7; summary of the method: as §1
Hepatitis C virus [9] = experiment: Antiviral activity against HCV Con1-mADE replicon with NS3 serine protease V36A/R155K double mutation in human HuH7 cells after 48 hrs by RNA replicon assay; format: functional, organism-based, Hepacivirus hominis; conditions: subtype 1b Con1-mADE, Huh-7, 48 h; summary of the method: as §1
Hepatitis C virus [10] = experiment: Antiviral activity against HCV Con1-mADE replicon with NS3 serine protease V36M/R155K double mutation in human HuH7 cells after 48 hrs by RNA replicon assay relative to wild type; format: functional, Hepacivirus hominis, subtype 1b Con1-mADE, Huh-7; summary of the method: as §1
Hepatitis C virus [11] = experiment: Antiviral activity against HCV Con1-mADE replicon with NS3 serine protease V36A/R155T double mutation in human HuH7 cells after 48 hrs by RNA replicon assay; format: functional, organism-based, Hepacivirus hominis; conditions: subtype 1b Con1-mADE, Huh-7, 48 h; summary of the method: as §1
Hepatitis C virus [12] = experiment: Antiviral activity against HCV Con1-mADE replicon with NS3 serine protease V36A/R155T double mutation in human HuH7 cells after 48 hrs by RNA replicon assay relative to wild type; format: functional, Hepacivirus hominis, subtype 1b Con1-mADE, Huh-7; summary of the method: as §1
Hepatitis C virus [13] = experiment: Antiviral activity against HCV Con1-mADE replicon with NS3 serine protease V36M/R155K double mutation in human HuH7 cells after 48 hrs by RNA replicon assay; format: functional, organism-based, Hepacivirus hominis; conditions: subtype 1b Con1-mADE, Huh-7, 48 h; summary of the method: as §1
Hepatitis C virus [14] = experiment: Antiviral activity against HCV Con1-mADE replicon with NS3 serine protease V36A mutation in human HuH7 cells after 48 hrs by RNA replicon assay relative to wild type; format: functional, Hepacivirus hominis, subtype 1b Con1-mADE, Huh-7; summary of the method: as §1
Hepatitis C virus [15] = experiment: Antiviral activity against HCV Con1-mADE replicon with NS3 serine protease V36M mutation in human HuH7 cells after 48 hrs by RNA replicon assay relative to wild type; format: functional, Hepacivirus hominis, subtype 1b Con1-mADE, Huh-7; summary of the method: as §1
Hepatitis C virus [16] = experiment: Antiviral activity against HCV Con1-mADE replicon with NS3 serine protease T54A mutation in human HuH7 cells after 48 hrs by RNA replicon assay relative to wild type
[17] = Inhibition of wild type HCV genotype 1a NS3 protease expressed in Escherichia coli BL21 (DE3) measured after 1 hr
Hepatitis C virus [18] = experiment: Selectivity ratio of IC50 for HCV genotype 1b NS3 protease V36A mutant to IC50 for wild type HCV genotype 1b NS3 protease; set-up: species or system Hepatitis C virus subtype 1b
Summary of the method: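 Purified genotype 1b NS3 protease domain (wild-type isolate 3111 or V36A), E. coli BL21(DE3)-expressed, preincubated with 5 μM KK4A cofactor peptide 10 min 25°C then 10 min 30°C; inhibitor 60 min 30°C; then 5 μM RET-S1 FRET depsipeptide 20 min 30°C, 10–20% turnover. IC50(1 h) fitted; fold change = variant/wild-type IC50, 3–5 independent experiments, mean ± SD.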

Hepatitis C virus [19] = experiment: Antiviral activity against HCV Con1-mADE replicon with NS3 serine protease V36G mutation in human HuH7 cells after 48 hrs by RNA replicon assay; format: functional, organism-based, Hepacivirus hominis; conditions: subtype 1b Con1-mADE, Huh-7, 48 h; summary of the method: as §1
Hepatitis C virus [20] = experiment: Antiviral activity against HCV Con1-mADE replicon with NS3 serine protease V36A/T54A double mutation in human HuH7 cells after 48 hrs by RNA replicon assay relative to wild type; format: functional, Hepacivirus hominis, subtype 1b Con1-mADE, Huh-7
Summary of the method: (§2)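 Stable HCV genotype 1b subgenomic replicon (Con1-mADE, neo) cell lines made by electroporating ScaI-linearized T7 runoff RNA into naïve Huh-7 cells; selected in 0.5 mg/ml G418, maintained in 0.25 mg/ml; NS3 substitutions confirmed by RT-PCR sequencing. EC50 from 48-h replicon RNA reduction assay, ≥3 independent experiments, mean ± SD; fold change = variant mean EC50 / wild-type mean EC50.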

Hepatitis C virus [21] = experiment: Antiviral activity against HCV Con1-mADE replicon with NS3 serine protease V36M/A156T double mutation in human HuH7 cells after 48 hrs by RNA replicon assay; format: functional, organism-based, Hepacivirus hominis; conditions: subtype 1b Con1-mADE, Huh-7, 48 h; summary of the method: as §1
Hepatitis C virus [22] = experiment: Antiviral activity against HCV genotype 1 infected in patient assessed as logarithmic maximal reduction in plasma HCV RNA level at 750 mg dosed every 8 hrs measured after 14 days; format: functional, Hepacivirus hominis
Hepatitis C virus [23] = experiment: Antiviral activity against HCV Con1-mADE replicon with NS3 serine protease V36A/T54A double mutation in human HuH7 cells after 48 hrs by RNA replicon assay; format: functional, organism-based, Hepacivirus hominis; conditions: subtype 1b Con1-mADE, Huh-7, 48 h; summary of the method: as §1
Hepatitis C virus [24] = experiment: Antiviral activity against HCV Con1-mADE replicon with NS3 serine protease V36L mutation in human HuH7 cells after 48 hrs by RNA replicon assay; format: functional, organism-based, Hepacivirus hominis; conditions: subtype 1b Con1-mADE, Huh-7, 48 h; summary of the method: as §1
NS3 protease [25] = molecular target: NS3 protease (Hepacivirus C, UniProt C1KIQ2, R155K/V36M); experiment: Inhibition of HCV genotype 1a NS3 protease V36M/R155K double mutant expressed in Escherichia coli BL21 (DE3); set-up: species or system Hepatitis C virus subtype 1a
Summary of the method: (§3)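 NS3 protease domain (genotype 1a isolate 3201 or 1b isolate 3111) was expressed in E. coli BL21(DE3) with 5 h, 1 mM IPTG at 25°C, then purified by Talon and gel filtration. Enzyme was preincubated with 5 μM KK4A cofactor (10 min 25°C, 10 min 30°C), then inhibitor 60 min at 30°C, then 5 μM RET-S1 FRET substrate 20 min at 30°C. Substrate turnover was 10–20%. IC50(1 h) was fitted; 3–5 experiments, mean ± SD.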

Hepatitis C virus [26] = experiment: Antiviral activity against HCV Con1-mADE replicon with NS3 serine protease V36G mutation in human HuH7 cells after 48 hrs by RNA replicon assay relative to wild type; format: functional, Hepacivirus hominis, subtype 1b Con1-mADE, Huh-7; summary of the method: as §2
Hepatitis C virus [27] = experiment: Inhibition of wild type HCV genotype 1b NS3 protease expressed in Escherichia coli BL21 (DE3); set-up: species or system Hepatitis C virus subtype 1b
Summary of the method: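 NS3 protease domain (genotype 1a isolate 3201 or 1b isolate 3111) induced 5 h with 1 mM IPTG at 25°C and purified by Talon affinity and gel filtration. Preincubated with 5 μM KK4A cofactor peptide, then with inhibitor 60 min at 30°C. Then 20 min at 30°C with 5 μM RET-S1 FRET depsipeptide, reading product release at 10–20% turnover. IC50(1 h) by curve fit; 3–5 independent experiments, mean ± SD.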

NS3 protease [28] = molecular target: NS3 protease (Hepacivirus C, UniProt C1KIQ2, V36M); experiment: Inhibition of HCV genotype 1a NS3 protease V36M mutant expressed in Escherichia coli BL21 (DE3); set-up: species or system Hepatitis C virus subtype 1a; summary of the method: as §3
Hepatitis C virus [29] = experiment: Inhibition of HCV genotype 1b NS3 protease V36A mutant expressed in Escherichia coli BL21 (DE3); set-up: species or system Hepatitis C virus subtype 1b; summary of the method: as §3
NS3 protease [30] = molecular target: NS3 protease (Hepacivirus C, UniProt C1KIQ2, V36L); experiment: Inhibition of HCV genotype 1a NS3 protease V36L mutant expressed in Escherichia coli BL21 (DE3); set-up: species or system Hepatitis C virus subtype 1a; summary of the method: as §3
Hepatitis C virus [31] = experiment: Antiviral activity against HCV Con1-mADE replicon with NS3 serine protease V36M/A156T double mutation in human HuH7 cells after 48 hrs by RNA replicon assay relative to wild type; format: functional, Hepacivirus hominis, subtype 1b Con1-mADE, Huh-7; summary of the method: as §2
Hepatitis C virus [32] = experiment: Antiviral activity against HCV genotype 1 infected in patient assessed as log10 reduction in plasma HCV RNA level at 750 mg dosed every 8 hrs measured after 2 days; format: functional, Hepacivirus hominis

Structure (SMILES) | EC50 (Hepatitis C virus [1]) | EC50 (Hepatitis C virus [2]) | fold change (FC) (Hepatitis C virus [3]) | EC50 (Hepatitis C virus [4]) | EC50 (Hepatitis C virus [5]) | EC50 (Hepatitis C virus [6]) | fold change (FC) (Hepatitis C virus [7]) | fold change (FC) (Hepatitis C virus [8]) | EC50 (Hepatitis C virus [9]) | fold change (FC) (Hepatitis C virus [10]) | EC50 (Hepatitis C virus [11]) | fold change (FC) (Hepatitis C virus [12]) | EC50 (Hepatitis C virus [13]) | fold change (FC) (Hepatitis C virus [14]) | fold change (FC) (Hepatitis C virus [15]) | also measured
NC(=O)c1ncn([C@@H]2O[C@H](CO)[C@@H](O)[C@H]2O)n1 [RIBAVIRIN] | 36 µM | 58 µM | 0.6 | 22 µM | 33 µM | 43 µM | 0.6 | 0.4 | 36 µM | 0.7 | 42 µM | 0.7 | 41 µM | 0.8 | 0.6 | –
CCC[C@H](NC(=O)[C@@H]1[C@H]2CCC[C@H]2CN1C(=O)[C@@H](NC(=O)[C@@H](NC(=O)c1cnccn1)C1CCCCC1)C(C)(C)C)C(=O)C(=O)NC1CC1 [TELAPREVIR] | > 30 µM | 0.49 µM | 40 | 3 µM | 3.4 µM | 3.6 µM | >62 | 2.2 | 20 µM | 62 | > 30 µM | >62 | 30 µM | 7.4 | 7 | fold change (FC) (Hepatitis C virus [16]): 6.3; IC50 [17]: 0.05 µM; fold change (FC) (Hepatitis C virus [18]): 3.6; EC50 (Hepatitis C virus [19]): 5.4 µM; fold change (FC) (Hepatitis C virus [20]): 20.1; EC50 (Hepatitis C virus [21]): > 30 µM; Activity (Hepatitis C virus [22]): 4.65; EC50 (Hepatitis C virus [23]): 9.7 µM; EC50 (Hepatitis C virus [24]): 1.1 µM; IC50 (NS3 protease [25]): 3.4 µM; fold change (FC) (Hepatitis C virus [26]): 11.2; IC50 (Hepatitis C virus [27]): 0.063 µM; IC50 (NS3 protease [28]): 0.27 µM; IC50 (Hepatitis C virus [29]): 0.23 µM; IC50 (NS3 protease [30]): 0.13 µM; fold change (FC) (Hepatitis C virus [31]): >62; Activity (Hepatitis C virus [32]): 3
